Columns and labels:
[1] = Steady-state plasma pharmacokinetics of GS-9450; type: in vivo, human
In short: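 Plasma was assayed with a validated bioanalytical method. Steady-state Cmax, Tmax, T1/2 and AUCtau came from weeks 2–4 profiles by noncompartmental analysis. Trough samples were taken at weeks 1–4 and follow-up week 1. Dose proportionality of AUCtau and Cmax was tested by a power model across all fasted doses.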

[2] = system: patients with chronic hepatitis C virus (HCV) infection; settings: short-term treatment; cited from earlier work
hepatitis C subjects = settings: human, in vivo; cited from earlier work
adults with NASH [3] = experiment: Serum ALT, phase 2 placebo-controlled trial of GS-9450 for 4 weeks; type: in vivo, human; settings: for ALT, %Change at Week 4 / ALT, Change at Week 2 / ALT, Change at Week 4: mean (SD); for Observed change from baseline to week 4 in ALT, Difference T − R / Percent change from baseline to week 4 in ALT, Difference T − R / Observed change from baseline to week 4 in ALT, Least Squares Means GS-9450 (T) / Percent change from baseline to week 4 in ALT, Least Squares Means GS-9450 (T): ANCOVA model
adults with NASH [4] = experiment: Serum AST, phase 2 placebo-controlled trial of GS-9450 for 4 weeks; type: in vivo, human; settings: for AST, %Change at Week 4 / AST, Change at Week 2 / AST, Change at Week 4: mean (SD)
adults with NASH [5] = experiment: Treatment-emergent grade 3 or 4 laboratory abnormalities, phase 2 trial
adults with NASH [6] = experiment: Exploratory pharmacokinetic/pharmacodynamic modeling; type: in vivo, human; settings: mean exposure with 40 mg; inhibitory Emax model
adults with NASH [7] = experiment: Serum caspase-3-cleaved CK-18 fragments; type: in vivo, human; settings: mean (SD)
adults with NASH [8] = experiment: Adverse events, phase 2 trial; type: in vivo, human
[9] = range across the GS-9450 treatment groups

For CC(C)[C@@]1(C(=O)N[C@H]2CC(=O)O[C@]2(O)CF)CC(c2nccc3ccccc23)=NO1 [GS-9450], the “time by which steady state had been reached” value ([1]; daily dosing, all dose groups) was 2–4 weeks, the “median Tmax” value ([1]; fasting conditions, steady state, plasma) was 2 to 3 h and the Cmax dose proportionality ([1]; from 1 to 40 mg) was “dose-proportional”. For the same compound, the “effect on ALT levels” value [2] was “reductions in alanine aminotransferase (ALT) levels”, the drug-induced liver injury (hepatitis C subjects) was “episodes of drug-induced liver injury attributable to GS-9450 occurred” and the “ALT, %Change at Week 4” value (adults with NASH [3]; 1 mg once daily) was −8 (41) %. For the same compound, the “ALT, Change at Week 2” value (adults with NASH [3]; 1 mg once daily) was −17 (31) U/L, the “ALT, Change at Week 4” value (adults with NASH [3]; 1 mg once daily) was −14 (40) U/L and the “Observed change from baseline to week 4 in ALT, Difference T − R” value (“Observed change … Difference T − R” for short) (adults with NASH [3]; 1 mg vs. pooled placebo) was −11 U/L. For the same compound, the “Percent change from baseline to week 4 in ALT, Difference T − R” value (“Percent change … Difference T − R” below) (adults with NASH [3]; 1 mg vs. pooled placebo) was −6%, the “Observed change from baseline to week 4 in ALT, Least Squares Means GS-9450 (T)” value (from here on “Observed change from baseline … (T)”) (adults with NASH [3]; 1 mg) was −15 U/L and the “Percent change from baseline to week 4 in ALT, Least Squares Means GS-9450 (T)” value (shortened to “Percent change from baseline … (T)”) (adults with NASH [3]; 1 mg) was −8%. For the same compound, the “ALT, %Change at Week 4” value (adults with NASH [3]; 5 mg once daily) was −28 (21) %, the “ALT, Change at Week 2” value (adults with NASH [3]; 5 mg once daily) was −35 (18) U/L and the “ALT, Change at Week 4” value (adults with NASH [3]; 5 mg once daily) was −30 (26) U/L. For the same compound, the “Observed change … Difference T − R” value (adults with NASH [3]; 5 mg vs. pooled placebo) was −25 U/L, the “Percent change … Difference T − R” value (adults with NASH [3]; 5 mg vs. pooled placebo) was −26% and the “Observed change from baseline … (T)” value (adults with NASH [3]; 5 mg) was −29 U/L. The “Percent change from baseline … (T)” value (adults with NASH [3]; 5 mg) was −28%, the “ALT, %Change at Week 4” value (adults with NASH [3]; 10 mg once daily) was −30 (20) % and the “ALT, Change at Week 2” value (adults with NASH [3]; 10 mg once daily) was −37 (23) U/L. The “ALT, Change at Week 4” value (adults with NASH [3]; 10 mg once daily) was −30 (26) U/L, the “Observed change … Difference T − R” value (adults with NASH [3]; 10 mg vs. pooled placebo) was −28 U/L and the “Percent change … Difference T − R” value (adults with NASH [3]; 10 mg vs. pooled placebo) was −28%. For the same compound, the “Observed change from baseline … (T)” value (adults with NASH [3]; 10 mg) was −32 U/L, the “Percent change from baseline … (T)” value (adults with NASH [3]; 10 mg) was −31% and the “mean (SD) ALT decrease from baseline to week 4” value (adults with NASH [3]; 40 mg) was 47 (43) U/L. For the same compound, the “ALT, %Change at Week 4” value (adults with NASH [3]; 40 mg once daily) was −43 (19) %, the “ALT, Change at Week 2” value (adults with NASH [3]; 40 mg once daily) was −46 (46) U/L and the “ALT, Change at Week 4” value (adults with NASH [3]; 40 mg once daily) was −47 (43) U/L. The “Observed change … Difference T − R” value (adults with NASH [3]; 40 mg vs. pooled placebo) was −39 U/L, the “Percent change … Difference T − R” value (adults with NASH [3]; 40 mg vs. pooled placebo) was −40% and the “mean ALT change from baseline at follow-up week 2” value (adults with NASH [3]; 40 mg, off treatment) was 16 IU/L. For the same compound, the “mean ALT change from baseline at follow-up week 3” value (adults with NASH [3]; 40 mg, off treatment) was 13 IU/L, the “mean ALT change from baseline at follow-up week 4” value (adults with NASH [3]; 40 mg, off treatment) was 12 IU/L and the “proportion of subjects with normal ALT at week 4” value (adults with NASH [3]; 40 mg, 0% at baseline, normal 43 U/L males, 34 U/L females) was 35%. For the same compound, the “mean absolute ALT value at week 4” value (adults with NASH [3]; 40 mg, 106 U/L at baseline) was 62 U/L, the “Observed change from baseline … (T)” value (adults with NASH [3]; 40 mg) was −43 U/L and the “Percent change from baseline … (T)” value (adults with NASH [3]; 40 mg) was −42%. For the same compound, the “nonresponders at week 4 (decrease in ALT of <10% relative to baseline)” value (adults with NASH [3]; 40 mg, two subjects) was 8%, the “time after stopping study medication until ALT reduction was offset” value (adults with NASH [3]; off-treatment follow-up) was ≤ 1 week and the “ALT mean (SD) changes from baseline at week 4” value (adults with NASH [3]; range across the GS-9450 groups (1-40 mg)) was −14 (40) to −47 (43) U/L. For the same compound, the “AST, %Change at Week 4” value (adults with NASH [4]; 1 mg once daily) was −2 (41) %, the “AST, Change at Week 2” value (adults with NASH [4]; 1 mg once daily) was −4 (36) U/L and the “AST, Change at Week 4” value (adults with NASH [4]; 1 mg once daily) was −8 (35) U/L. The “AST, %Change at Week 4” value (adults with NASH [4]; 5 mg once daily) was −6 (38) %, the “AST, Change at Week 2” value (adults with NASH [4]; 5 mg once daily) was −12 (16) U/L and the “AST, Change at Week 4” value (adults with NASH [4]; 5 mg once daily) was −5 (24) U/L. The “AST, %Change at Week 4” value (adults with NASH [4]; 10 mg once daily) was −16 (29) %, the “AST, Change at Week 2” value (adults with NASH [4]; 10 mg once daily) was −22 (34) U/L and the “AST, Change at Week 4” value (adults with NASH [4]; 10 mg once daily) was −12 (36) U/L. For the same compound, the “mean AST decrease from baseline to week 4” value (adults with NASH [4]; 40 mg) was 13 U/L, the “proportion of subjects with normal AST, peak at day 3” value (adults with NASH [4]; 40 mg) was 77% and the “AST, %Change at Week 4” value (adults with NASH [4]; 40 mg once daily) was −20 (26) %. The “AST, Change at Week 2” value (adults with NASH [4]; 40 mg once daily) was −16 (20) U/L, the “AST, Change at Week 4” value (adults with NASH [4]; 40 mg once daily) was −13 (20) U/L and the “proportion of subjects with normal AST at week 4” value (adults with NASH [4]; 40 mg, 20% at baseline, normal 36 U/L males, 34 U/L females) was 48%. For the same compound, the “mean AST within 1 week of stopping study medication” value (adults with NASH [4]; all GS-9450 treatment groups) was “modestly above baseline levels”, the “AST mean (SD) changes by treatment week 4” value (adults with NASH [4]; [9]) was −5 (24) to −13 (20) U/L and the “AST mean changes from baseline over the first week of treatment” value (adults with NASH [4]; [9]) was −9 (23) to −27 (29) U/L. The “treatment-emergent grade 3 elevated ALT, subjects” value (adults with NASH [5]; 1 mg, on-treatment) was “one subject”, the “treatment-emergent grade 3 elevated AST, subjects” value (adults with NASH [5]; 5 mg) was “one subject” and the “treatment-emergent grade 3 or 4 elevated serum lipase, subjects” value (adults with NASH [5]; 5 mg) was “one subject”. The “treatment-emergent grade 3 or 4 ALT elevations during dosing” value (adults with NASH [5]; 5, 10, or 40 mg daily, 75 patients) was “No treatment-emergent grade 3 or 4 ALT elevations”, the “response as percent of the maximal effect achievable with GS-9450 (week 4 difference in ALT or CK-18 fragments)” value (adults with NASH [6]) was “at least 82%” and the “CK-18 fragments, %Change at Week 4” value (adults with NASH [7]; 1 mg once daily) was 23 (81) %. For the same compound, the “CK-18 fragments, Change at Week 2” value (adults with NASH [7]; 1 mg once daily) was 164 (384) U/L, the “CK-18 fragments, Change at Week 4” value (adults with NASH [7]; 1 mg once daily) was 192 (584) U/L and the “CK-18 fragments, %Change at Week 4” value (adults with NASH [7]; 5 mg once daily) was 25 (120) %. The “CK-18 fragments, Change at Week 2” value (adults with NASH [7]; 5 mg once daily) was −116 (608) U/L, the “CK-18 fragments, Change at Week 4” value (adults with NASH [7]; 5 mg once daily) was 96 (641) U/L and the “CK-18 fragments, %Change at Week 4” value (adults with NASH [7]; 10 mg once daily) was −26 (38) %. The “CK-18 fragments, Change at Week 2” value (adults with NASH [7]; 10 mg once daily) was −460 (866) U/L, the “CK-18 fragments, Change at Week 4” value (adults with NASH [7]; 10 mg once daily) was −393 (723) U/L and the “mean CK-18 fragment levels had decreased to, by week 4” value (adults with NASH [7]; 10 mg) was 393 (723) U/L. For the same compound, the “CK-18 fragments, %Change at Week 4” value (adults with NASH [7]; 40 mg once daily) was −19 (32) %, the “CK-18 fragments, Change at Week 2” value (adults with NASH [7]; 40 mg once daily) was −140 (490) U/L and the “CK-18 fragments, Change at Week 4” value (adults with NASH [7]; 40 mg once daily) was −125 (212) U/L. The “mean CK-18 fragment levels had decreased to, by week 4” value (adults with NASH [7]; 40 mg) was 125 (212) U/L, the “frequency of treatment-emergent AEs during the 4-week on-treatment period” value (adults with NASH [8]; 1 mg) was 77% and the Abdominal pain (adults with NASH [8]; 1 mg (n = 26), during treatment) was 1 (4) n (%).

— paper PMC3779694 (Hepatology (Baltimore, Md.), 2011)
